Structures are written as SMILES. Activity calls are given as the source filed them.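 Rule for the calls, unless noted: active = viability at or below 10% of carrier control in both of two separate runs; inconclusive = viability at or below 10% in only one of the two runs; inactive = the rest.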

Assay [1] can be described thus: Her2 expression decrease, cell viability multiplex – SKBR3 breast tumor cells, AlphaScreen, ATP viability, primary screen (AID 461;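 active = Her2 level under about 52% in both replicate screens, with viability over 70% of control, limit read from the data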;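 for Her2 level: lower value means less Her2 protein in the cells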;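 for viability: percent of carrier control wells set as 100% viability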). The conditions noted are these: SKBR3 Her2 protein level, 18-24 h, measured here: SKBR3 viability, ATP luminescence, at 10 µM.
For assay [2], the target named is Receptor tyrosine-protein kinase erbB-2 (Homo sapiens) (UniProt P04626). Described as above. As to conditions: 18-24 h, at 10 µM, stronger effect = lower value.
Chain of Receptor tyrosine-protein kinase erbB-2 (Homo sapiens) (P04626 whole entry, looked up): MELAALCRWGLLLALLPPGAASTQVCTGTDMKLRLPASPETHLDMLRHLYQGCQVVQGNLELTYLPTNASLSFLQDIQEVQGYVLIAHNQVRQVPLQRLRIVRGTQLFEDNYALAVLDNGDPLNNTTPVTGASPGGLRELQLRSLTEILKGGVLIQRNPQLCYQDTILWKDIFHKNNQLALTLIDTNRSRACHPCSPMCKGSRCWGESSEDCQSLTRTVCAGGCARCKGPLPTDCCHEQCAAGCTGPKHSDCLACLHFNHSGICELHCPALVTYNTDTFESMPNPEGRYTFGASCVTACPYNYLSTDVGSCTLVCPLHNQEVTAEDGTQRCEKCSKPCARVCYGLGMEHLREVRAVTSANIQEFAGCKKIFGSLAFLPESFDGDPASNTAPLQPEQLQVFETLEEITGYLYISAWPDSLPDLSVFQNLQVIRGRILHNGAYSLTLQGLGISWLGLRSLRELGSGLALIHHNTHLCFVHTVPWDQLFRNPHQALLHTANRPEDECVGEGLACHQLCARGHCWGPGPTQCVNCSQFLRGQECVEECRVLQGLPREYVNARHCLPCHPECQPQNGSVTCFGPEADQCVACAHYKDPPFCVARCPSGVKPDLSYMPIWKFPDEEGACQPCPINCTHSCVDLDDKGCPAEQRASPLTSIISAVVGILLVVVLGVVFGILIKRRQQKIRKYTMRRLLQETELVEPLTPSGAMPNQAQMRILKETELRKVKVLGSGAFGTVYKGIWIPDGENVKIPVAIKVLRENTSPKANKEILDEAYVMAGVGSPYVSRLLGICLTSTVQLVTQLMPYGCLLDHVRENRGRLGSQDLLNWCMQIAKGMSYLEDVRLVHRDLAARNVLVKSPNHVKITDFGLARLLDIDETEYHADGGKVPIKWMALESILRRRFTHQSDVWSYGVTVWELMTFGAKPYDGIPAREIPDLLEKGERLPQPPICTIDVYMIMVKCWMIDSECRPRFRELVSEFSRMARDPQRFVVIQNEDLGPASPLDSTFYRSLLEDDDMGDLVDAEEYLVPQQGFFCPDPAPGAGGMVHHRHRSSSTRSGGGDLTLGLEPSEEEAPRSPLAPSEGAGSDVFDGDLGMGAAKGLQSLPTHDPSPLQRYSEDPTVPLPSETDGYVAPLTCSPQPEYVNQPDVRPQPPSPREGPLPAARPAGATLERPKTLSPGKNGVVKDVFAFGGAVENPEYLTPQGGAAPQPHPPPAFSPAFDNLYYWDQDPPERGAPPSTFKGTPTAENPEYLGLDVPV
Assay [3] in a line: reduced viability of SK-BR-3 breast cancer cells – cell-based, 24 h, human, pilot screen (AID 572).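 Note: compound exposure lasted between 18 and 24 h rather than exactly 24 h; 100% = carrier-treated control wells.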 The conditions noted are these: SK-BR-3 viability, CellTiter-Glo luminescence, at 10 µM, stronger effect = lower value.
Assay [4] is described as follows: HUVEC growth inhibition – cell-based, human, primary screen (AID 575;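 active = viability at or below 30% in both replicate assays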;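 note: 100% = median of untreated cell wells with 0.1% DMSO on each plate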). As to conditions: HUVEC proliferation, CellTiter-Glo luminescence, 72 h; at 10 µM; stronger effect = lower value. Summed up:
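material = primary HUVEC, no more than 12 passages | input = 1250 cells per well | controls = vehicle and MePR control wells | measured by = CTG luminescence | times = 72 h compound incubation | format = collagen-coated 384-well format | read-out = % viability vs DMSO wells | doses = single 10 µM dose, 0.1% DMSO, from 5x medium stock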

The nature of assay [5]: H69AR cell proliferation blockers – human, duplicate replicates, primary screen (AID 580;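 active = viability at or under a set limit in both replicates, limit being median viability minus 3 SD, cut at about 48% in these data, passing the limit was not always enough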;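 note: 100% = mean luminescence of untreated wells and 0% = no signal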). The conditions noted are these: H69AR lung tumor cells viability, ATP luminescence, 72 h; at 10 µM; stronger effect = lower value.
The nature of assay [6]: MRP1 drug-resistance reversers in H69AR cells – cell-based, doxorubicin co-treatment, pilot screen (AID 601;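 active = viability loss from added drug above about 55%, and viability with drug at most 40%, in both replicates, limit read from the data, passing the limit was not always enough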). As to conditions: CellTiter-Glo, 72 h, at 10 µM; for differential viability (reversal): stronger effect = higher value.
Assay [7] can be described thus: yeast transport mutant growth inhibition pilot in 384-well plates, post-Golgi transport modulator project (AID 636; in the data active = inhibition above about 31%). The conditions noted are these: absorbance 615 nm, about 18 h, stronger effect = higher value.
A short description of assay [8]: growth suppression of yeast trafficking mutant, preliminary HTS, modulators of trafficking downstream of Golgi apparatus project, 1536-format plate, OD 615 nm (AID 637; in the data active = inhibition above about 30%). As to conditions: yeast transport mutant growth, absorbance 615 nm, 18 h; stronger effect = higher value.
Where [9] appears, read: H69AR cells + 2 uM doxorubicin, measured here: viability with 2 uM doxorubicin, stronger effect = lower value.
[10] abbreviates: H69AR cells, compound alone cytotoxicity.

For `COc1ccc(OC)c(-n2nnnc2SCC(=O)NCc2ccc3c(c2)OCO3)c1`, the viability in assay [1] is 98.5%; in assay [3], 98.5% (inactive); in assay [4] it was 84.4% (inactive); in assay [5], 93.9% (inactive); in assay [6] (setting [9]) it was 94.9%; in assay [6] (setting [10]) it was 93.9%. The Her2 level in assay [2] was 88% (inactive). Also, in assay [6] (H69AR cells + 2 uM doxorubicin), the differential viability (reversal) was -1.01% (inactive). Further, the values for the inhibition in assay [7] and in assay [8] were -5.87% (inactive) and 5.57% (inactive), respectively.

Consider `COc1ccccc1N1CCN(C(=O)c2ccc3nc(-c4ccco4)c(-c4ccco4)nc3c2)CC1`, for which the viability in assay [1] was 103%; in assay [3], 103% (inactive); in assay [4] it was 48.5% (inactive); in assay [5] it was 69.6% (inactive); in assay [6] (setting [9]), 77.6%; in assay [6] (setting [10]) it was 69.6%. In assay [2], the Her2 level is 79.5% (inactive). Besides, the differential viability (reversal) in assay [6] (H69AR cells + 2 uM doxorubicin) was -8.06% (inactive). The inhibition is -4.67% (inactive) in assay [7] and -4.1% (inactive) in assay [8].

For the compound `CCOC(=O)CNC(=O)Cn1cnc2c(nnn2-c2cccc(Cl)c2)c1=O`, the viability was 82.5% in assay [1]; 82.5% (inactive) in assay [3]; 105% (inactive) in assay [4]; 107% (inactive) in assay [5]; 108% in assay [6] (setting [9]); 107% in assay [6] (setting [10]). The Her2 level in assay [2] was 109% (inactive). Also, in assay [6] (H69AR cells + 2 uM doxorubicin), the differential viability (reversal) was -1.7% (inactive). Further, the inhibition in assay [7] is -0.53% (inactive); in assay [8] it was -6.83% (inactive).

As for `Cc1occc1C(=O)Nc1cccc2ccccc12`, the viability in assay [1] is 86%; in assay [3], 86% (inactive); in assay [4], 62.9% (inactive); in assay [5], 73.2% (inactive); in assay [6] (setting [9]), 86.1%; in assay [6] (setting [10]), 73.2%. In addition, in assay [2], the Her2 level is 75.5% (inactive). Further, in assay [6] (H69AR cells + 2 uM doxorubicin), the differential viability (reversal) was -12.8% (inactive). Besides, the inhibition was -1.84% (inactive) in assay [7] and 1.77% (inactive) in assay [8].

As for `CC1(C)CC(=O)c2cnc(NC(=O)CSc3nc4ccccc4o3)nc2C1`, the viability was 96% in assay [1]; 96% (inactive) in assay [3]; 81.4% (inactive) in assay [4]; 105% (inactive) in assay [5]; 95.7% in assay [6] (setting [9]); 105% in assay [6] (setting [10]). For the same compound, the Her2 level in assay [2] was 98.5% (inactive). The differential viability (reversal) in assay [6] (H69AR cells + 2 uM doxorubicin) is 9.52% (inactive). The inhibition in assay [7] is -4.46% (inactive); in assay [8], 0.83% (inactive).

For `COC(=O)c1ccccc1NC(=O)Nc1cc(C)cc(C)n1`, the viability in assay [1] was 96%; in assay [3], 96% (inactive); in assay [4], 103% (inactive); in assay [5], 102% (inactive); in assay [6] (setting [9]) it was 94.8%; in assay [6] (setting [10]), 102%. In addition, the Her2 level in assay [2] was 86% (inactive). In assay [6] (H69AR cells + 2 uM doxorubicin), the differential viability (reversal) was 6.95% (inactive). Besides, the inhibition was -1.58% (inactive) in assay [7] and -1.9% (inactive) in assay [8].

`COc1ccc(CCn2c(N)c(C#N)c3nc4ccccc4nc32)cc1OC`: the viability in assay [1] is 64%; in assay [3], 64% (inactive); in assay [4], 94.3% (inactive); in assay [5] it was 90.4% (inactive); in assay [6] (setting [9]), 89.6%; in assay [6] (setting [10]) it was 90.4%. In assay [2], the Her2 level is 82.5% (inactive). Further, the differential viability (reversal) in assay [6] (H69AR cells + 2 uM doxorubicin) is 0.84% (inactive). In addition, the inhibition in assay [7] is -1.45% (inactive); in assay [8], 7.87% (inactive).

`CCOC(=O)CSc1nc2ccccc2n1CC(=O)N1CCN(c2ccccc2)CC1`: the viability was 93.5% in assay [1]; 93.5% (inactive) in assay [3]; 87.2% (inactive) in assay [4]; 89.9% (inactive) in assay [5]; 87.1% in assay [6] (setting [9]); 89.9% in assay [6] (setting [10]). For the same compound, the Her2 level in assay [2] was 99.5% (inactive). Further, the differential viability (reversal) in assay [6] (H69AR cells + 2 uM doxorubicin) was 2.73% (inactive). In addition, the inhibition in assay [7] was -1.3% (inactive); in assay [8], -4.92% (inactive).

For the compound `COc1ccc(NC(=O)C23CCC(C)(C(=O)C2)C3(C)C)cc1` (stereo not given), the viability was 92.5% in assay [1]; 92.5% (inactive) in assay [3]; 105% (inactive) in assay [4]; 102% (inactive) in assay [5]; 99.3% in assay [6] (setting [9]); 102% in assay [6] (setting [10]). In addition, in assay [2], the Her2 level was 102% (inactive). Also, the differential viability (reversal) in assay [6] (H69AR cells + 2 uM doxorubicin) is 2.21% (inactive). For the same compound, the values for the inhibition in assay [7] and in assay [8] were -1.07% (inactive) and 0.48% (inactive), respectively.

On to `c1cncc(-c2nc3c4ccccc4nc(N4CCC(N5CCCCC5)CC4)n3n2)c1`, for which the viability in assay [1] was 93.5%; in assay [3] it was 93.5% (inactive); in assay [4], 80.1% (inactive); in assay [5], 84.1% (inactive); in assay [6] (setting [9]) it was 81.2%; in assay [6] (setting [10]) it was 84.1%. For the same compound, the Her2 level in assay [2] is 79.5% (inactive). The differential viability (reversal) in assay [6] (H69AR cells + 2 uM doxorubicin) was 2.83% (inactive). Further, the figures for the inhibition in assay [7] and in assay [8] were -9.73% (inactive) and -0.48% (inactive), respectively.

In the case of `O=c1oc2ccccc2c(N2CCCCC2)c1CN1CCCCC1`, the viability in assay [1] was 86%; in assay [3], 86% (inactive); in assay [4], 86.2% (inactive); in assay [5] it was 82.5% (inactive); in assay [6] (setting [9]), 83.3%; in assay [6] (setting [10]) it was 82.5%. Besides, in assay [2], the Her2 level is 99% (inactive). The differential viability (reversal) in assay [6] (H69AR cells + 2 uM doxorubicin) was -0.775% (inactive). In addition, the results for the inhibition in assay [7] and in assay [8] were -1.05% (inactive) and -4.03% (inactive), respectively.

For `c1ccc(-c2csc(N3CCCCCC3)n2)cc1`, the viability in assay [1] was 91.5%; in assay [3], 91.5% (inactive); in assay [4], 104% (inactive); in assay [5], 100% (inactive); in assay [6] (setting [9]) it was 85.6%; in assay [6] (setting [10]) it was 100%. Besides, the Her2 level in assay [2] was 104% (inactive). In addition, in assay [6] (H69AR cells + 2 uM doxorubicin), the differential viability (reversal) is 14.9% (inactive). Moreover, the inhibition in assay [7] is -0.27% (inactive); in assay [8], -4.35% (inactive).

As to `COc1ccc(-n2cnnc2SCCC#N)cc1`, the viability is 106% in assay [1]; 106% (inactive) in assay [3]; 88.3% (inactive) in assay [4]; 106% (inactive) in assay [5]; 89.5% in assay [6] (setting [9]); 106% in assay [6] (setting [10]). Further, the Her2 level in assay [2] is 96.5% (inactive). For the same compound, the differential viability (reversal) in assay [6] (H69AR cells + 2 uM doxorubicin) is 16.2% (inactive). Moreover, the inhibition in assay [7] was -3.33% (inactive); in assay [8], 3.71% (inactive).

`CCn1cc(C(=O)NCCN(C)CCc2ccccc2)c(=O)c2cc(S(=O)(=O)N(C)C)ccc21`: the viability is 90% in assay [1]; 90% (inactive) in assay [3]; 75.9% (inactive) in assay [4]; 81.2% (inactive) in assay [5]; 79.8% in assay [6] (setting [9]); 81.2% in assay [6] (setting [10]). Further, the Her2 level in assay [2] was 106% (inactive). In assay [6] (H69AR cells + 2 uM doxorubicin), the differential viability (reversal) is 1.48% (inactive). Further, the inhibition in assay [7] was -1.73% (inactive); in assay [8], 12.6% (inactive).

Consider `COc1ccccc1-c1coc2c(CN3CCN(CCO)CC3)c(O)ccc2c1=O`, for which the viability is 87.5% in assay [1]; 87.5% (inactive) in assay [3]; 94.5% (inactive) in assay [4]; 106% (inactive) in assay [5]; 87.5% in assay [6] (setting [9]); 106% in assay [6] (setting [10]). The Her2 level in assay [2] was 93.5% (inactive). Also, the differential viability (reversal) in assay [6] (H69AR cells + 2 uM doxorubicin) is 18.9% (inactive). Further, the inhibition in assay [7] was -4.27% (inactive); in assay [8] it was 0.65% (inactive).

As to `COc1ccccc1-c1cc(C(=O)Nc2cc(C)nn2-c2ccccc2)no1`, the viability was 89% in assay [1]; 89% (inactive) in assay [3]; 61% (inactive) in assay [4]; 15.5% (active) in assay [5]; 49.1% in assay [6] (setting [9]); 15.5% in assay [6] (setting [10]). The Her2 level in assay [2] is 81.5% (inactive). Also, the differential viability (reversal) in assay [6] (H69AR cells + 2 uM doxorubicin) was -33.6% (inactive). Further, the inhibition was 7.84% (inactive) in assay [7] and -3.11% (inactive) in assay [8].

For the origin of these results see PubChem BioAssay.
